Experimental data: ChEMBL document CHEMBL4680226, “Design, synthesis, and evaluation of N-phenyl-4-(2-phenylsulfonamido)-benzamides as microtubule-targeting agents in drug-resistant cancer cells, displaying HDAC inhibitory response” (Eur J Med Chem, 2020)
Active and inactive are the calls of the source. No cut-off for these calls is given here.

Key:
KB7D [1] = assay: Cell cycle arrest in human KB7D cells assessed as increase in accumulation at sub-G1 phase at 0.01 to 0.1 uM measured after 48 hrs by propidium iodide staining based flow cytometry; assay type: functional; conditions: dose 0.01-0.1 µM
Method in brief: (§1)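 Cells seeded at 2.5×10^5 per well and exposed to DMSO or compound for the stated times. They were washed in PBS and fixed overnight in ice-cold 70% ethanol at −20 °C. Staining used propidium iodide 80 µg/mL with 0.1% Triton X-100 and RNase A 100 µg/mL in PBS. DNA content was read by FACScan flow cytometry.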

KB = assay: Antiproliferative activity against human KB cells incubated for 48 hrs by SRB assay; assay type: functional
Method in brief: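 KB parental and resistant sublines kept in RPMI 1640 with 5% FBS at 37 °C, 5% CO2. Cells plated, left overnight, then given graded compound concentrations for 48 h. A time-zero plate was fixed with 10% TCA at dosing. Cells were stained with 0.4% SRB in 1% acetic acid, unbound dye washed off, bound dye dissolved in 10 mM Tris base, and absorbance read at 515 nm.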

KB-VIN [2] = assay: Induction of apoptosis in human KB-VIN cells assessed as increase in cleaved PARP expression at 0.1 to 0.5 uM measured after 24 hrs by Western blot analysis; assay type: functional, cell-based; conditions: dose 0.1-0.5 µM
Method in brief: (§2)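 Resistant KB cells attached overnight, then drug-treated at the stated concentrations and times (24 h or 48 h). Lysates were immunoblotted for cleaved PARP, caspase-3, -8 and -9, and γH2AX, with anti-mouse or anti-rabbit IgG secondaries.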

KB-VIN [3] = assay: Induction of apoptosis in human KB-VIN cells assessed as increase in cleaved PARP expression at 0.05 uM measured after 48 hrs by Western blot analysis; assay type: functional, cell-based; method in brief: as §2
KB-VIN [4] = assay: Induction of apoptosis in human KB-VIN cells assessed as increase in cleaved caspase-8 expression at 0.1 to 0.5 uM measured after 24 hrs by Western blot analysis; assay type: functional, cell-based; conditions: dose 0.1-0.5 µM; method in brief: as §2
Tubulin (Homo sapiens) [5] = biological target: T1, Tubulin (Homo sapiens) (UniProt P68371+Q9H4B7+P0DPH7+P68366+Q13509+Q71U36+P04350+Q3ZCM7+P07437+P68363+Q9BQE3+Q6PEY2+Q13885+Q9BVA1+Q9BUF5); assay: Induction of microtubule disruption in human KB-VIN cells assessed as polymerized fraction at 0.01 uM measured after 16 hrs by SDS-PAGE analysis (reference value: 23.1 to 25.5%); assay type: cell-based
Method in brief: (§3)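 KB-Vin or KB-7D cells treated 16 h, then lysed 5 min at 37 °C in the dark in hypotonic buffer (1% NP-40, 1 mmol/L MgCl2, 2 mmol/L EGTA, 50 mmol/L Tris-HCl pH 6.8, protease inhibitors). Spun 13000 rpm, 10 min, room temperature. Soluble supernatant and resuspended polymerized pellet run on SDS-PAGE.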

Histone deacetylase 8 = biological target: T2, Histone deacetylase 8 (Homo sapiens, UniProt Q9BY41); assay: Inhibition of human recombinant HDAC8 using RHKAcKAc-AMC as substrate measured after 60 mins by fluorescence assay
T2 sequence (Q9BY41 whole entry): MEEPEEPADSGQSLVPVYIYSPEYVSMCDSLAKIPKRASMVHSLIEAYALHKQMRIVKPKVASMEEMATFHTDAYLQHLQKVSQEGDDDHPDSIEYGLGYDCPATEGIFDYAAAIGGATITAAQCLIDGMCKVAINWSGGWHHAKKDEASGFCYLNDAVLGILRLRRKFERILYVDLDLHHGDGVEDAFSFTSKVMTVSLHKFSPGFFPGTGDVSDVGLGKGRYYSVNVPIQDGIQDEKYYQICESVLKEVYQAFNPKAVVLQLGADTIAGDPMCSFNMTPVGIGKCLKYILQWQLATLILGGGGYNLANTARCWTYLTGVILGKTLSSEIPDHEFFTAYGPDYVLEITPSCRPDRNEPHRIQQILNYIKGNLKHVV

KB7D [6] = assay: Induction of apoptosis in human KB7D cells assessed as increase in cleaved PARP expression by Western blot analysis; assay type: functional, cell-based; method in brief: as §2
KB-VIN [7] = assay: Induction of apoptosis in human KB-VIN cells assessed as increase in cleaved caspase-3 expression by Western blot analysis; assay type: functional, cell-based; method in brief: as §2
[8] = biological target: Histone deacetylase 3/Nuclear receptor corepressor 2 (HDAC3/NCoR2) (Homo sapiens, UniProt O15379); assay: Inhibition of human recombinant HDAC3/NCOR2 using RHKKAc-AMC as substrate measured after 60 mins by fluorescence assay; assay type: protein-complex assay
KB7D [9] = assay: Induction of apoptosis in human KB7D cells assessed as increase in activated gammaH2AX expression at 0.01 to 0.1 uM measured after 48 hrs by Western blot analysis; assay type: functional, cell-based; conditions: dose 0.01-0.1 µM; method in brief: as §2
KB7D [10] = assay: Induction of apoptosis in human KB7D cells assessed as increase in cleaved PARP expression at 0.01 to 0.1 uM measured after 48 hrs by Western blot analysis; assay type: functional, cell-based; conditions: dose 0.01-0.1 µM; method in brief: as §2
KB7D [11] = assay: Induction of apoptosis in human KB7D cells assessed as increase in activated gammaH2AX expression at 0.1 to 0.5 uM measured after 24 hrs by Western blot analysis; assay type: functional, cell-based; conditions: dose 0.1-0.5 µM; method in brief: as §2
KB7D [12] = assay: Cell cycle arrest in human KB7D cells assessed as increase in accumulation at G2/M phase at 0.01 to 0.05 uM measured after 18 to 24 hrs by propidium iodide staining based flow cytometry; assay type: functional; conditions: dose 0.01-0.05 µM, time 18-24 hrs; method in brief: as §1
Tubulin (Homo sapiens) [13] = biological target: T1, Tubulin (Homo sapiens); assay: Induction of microtubule disruption in human KB-VIN cells assessed as polymerized fraction at 0.1 uM measured after 16 hrs by SDS-PAGE analysis (reference value: 23.1 to 25.5%); assay type: cell-based; method in brief: as §3
KB-VIN [14] = assay: Induction of apoptosis in human KB-VIN cells assessed as increase in cleaved caspase-3 expression at 0.1 to 0.5 uM measured after 24 hrs by Western blot analysis; assay type: functional, cell-based; conditions: dose 0.1-0.5 µM; method in brief: as §2
KB-VIN [15] = assay: Cell cycle arrest in human KB-VIN cells assessed as increase in accumulation at G2/M phase at 0.01 to 0.05 uM measured after 18 to 24 hrs by propidium iodide staining based flow cytometry; assay type: functional; conditions: dose 0.01-0.05 µM, time 18-24 hrs; method in brief: as §1
KB7D [16] = assay: Induction of apoptosis in human KB7D cells assessed as increase in activated gammaH2AX expression by Western blot analysis; assay type: functional, cell-based; method in brief: as §2

Histone deacetylase 3/Nuclear receptor corepressor 2 (HDAC3/NCoR2), sequence (O15379 whole entry): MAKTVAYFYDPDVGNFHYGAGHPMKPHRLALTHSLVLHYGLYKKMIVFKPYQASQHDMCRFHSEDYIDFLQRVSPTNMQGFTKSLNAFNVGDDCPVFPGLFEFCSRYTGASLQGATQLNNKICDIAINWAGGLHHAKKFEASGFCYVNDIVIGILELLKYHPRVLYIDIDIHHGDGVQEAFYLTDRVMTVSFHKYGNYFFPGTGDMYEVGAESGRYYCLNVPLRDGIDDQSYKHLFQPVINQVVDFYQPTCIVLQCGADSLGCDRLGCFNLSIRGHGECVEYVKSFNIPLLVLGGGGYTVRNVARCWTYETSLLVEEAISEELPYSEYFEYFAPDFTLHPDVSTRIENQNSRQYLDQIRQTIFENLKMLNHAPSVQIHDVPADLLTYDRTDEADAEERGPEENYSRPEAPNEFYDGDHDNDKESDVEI
Histone deacetylase 3/Nuclear receptor corepressor 2 (HDAC3/NCoR2), sequence (Q9Y618 whole entry, further chain): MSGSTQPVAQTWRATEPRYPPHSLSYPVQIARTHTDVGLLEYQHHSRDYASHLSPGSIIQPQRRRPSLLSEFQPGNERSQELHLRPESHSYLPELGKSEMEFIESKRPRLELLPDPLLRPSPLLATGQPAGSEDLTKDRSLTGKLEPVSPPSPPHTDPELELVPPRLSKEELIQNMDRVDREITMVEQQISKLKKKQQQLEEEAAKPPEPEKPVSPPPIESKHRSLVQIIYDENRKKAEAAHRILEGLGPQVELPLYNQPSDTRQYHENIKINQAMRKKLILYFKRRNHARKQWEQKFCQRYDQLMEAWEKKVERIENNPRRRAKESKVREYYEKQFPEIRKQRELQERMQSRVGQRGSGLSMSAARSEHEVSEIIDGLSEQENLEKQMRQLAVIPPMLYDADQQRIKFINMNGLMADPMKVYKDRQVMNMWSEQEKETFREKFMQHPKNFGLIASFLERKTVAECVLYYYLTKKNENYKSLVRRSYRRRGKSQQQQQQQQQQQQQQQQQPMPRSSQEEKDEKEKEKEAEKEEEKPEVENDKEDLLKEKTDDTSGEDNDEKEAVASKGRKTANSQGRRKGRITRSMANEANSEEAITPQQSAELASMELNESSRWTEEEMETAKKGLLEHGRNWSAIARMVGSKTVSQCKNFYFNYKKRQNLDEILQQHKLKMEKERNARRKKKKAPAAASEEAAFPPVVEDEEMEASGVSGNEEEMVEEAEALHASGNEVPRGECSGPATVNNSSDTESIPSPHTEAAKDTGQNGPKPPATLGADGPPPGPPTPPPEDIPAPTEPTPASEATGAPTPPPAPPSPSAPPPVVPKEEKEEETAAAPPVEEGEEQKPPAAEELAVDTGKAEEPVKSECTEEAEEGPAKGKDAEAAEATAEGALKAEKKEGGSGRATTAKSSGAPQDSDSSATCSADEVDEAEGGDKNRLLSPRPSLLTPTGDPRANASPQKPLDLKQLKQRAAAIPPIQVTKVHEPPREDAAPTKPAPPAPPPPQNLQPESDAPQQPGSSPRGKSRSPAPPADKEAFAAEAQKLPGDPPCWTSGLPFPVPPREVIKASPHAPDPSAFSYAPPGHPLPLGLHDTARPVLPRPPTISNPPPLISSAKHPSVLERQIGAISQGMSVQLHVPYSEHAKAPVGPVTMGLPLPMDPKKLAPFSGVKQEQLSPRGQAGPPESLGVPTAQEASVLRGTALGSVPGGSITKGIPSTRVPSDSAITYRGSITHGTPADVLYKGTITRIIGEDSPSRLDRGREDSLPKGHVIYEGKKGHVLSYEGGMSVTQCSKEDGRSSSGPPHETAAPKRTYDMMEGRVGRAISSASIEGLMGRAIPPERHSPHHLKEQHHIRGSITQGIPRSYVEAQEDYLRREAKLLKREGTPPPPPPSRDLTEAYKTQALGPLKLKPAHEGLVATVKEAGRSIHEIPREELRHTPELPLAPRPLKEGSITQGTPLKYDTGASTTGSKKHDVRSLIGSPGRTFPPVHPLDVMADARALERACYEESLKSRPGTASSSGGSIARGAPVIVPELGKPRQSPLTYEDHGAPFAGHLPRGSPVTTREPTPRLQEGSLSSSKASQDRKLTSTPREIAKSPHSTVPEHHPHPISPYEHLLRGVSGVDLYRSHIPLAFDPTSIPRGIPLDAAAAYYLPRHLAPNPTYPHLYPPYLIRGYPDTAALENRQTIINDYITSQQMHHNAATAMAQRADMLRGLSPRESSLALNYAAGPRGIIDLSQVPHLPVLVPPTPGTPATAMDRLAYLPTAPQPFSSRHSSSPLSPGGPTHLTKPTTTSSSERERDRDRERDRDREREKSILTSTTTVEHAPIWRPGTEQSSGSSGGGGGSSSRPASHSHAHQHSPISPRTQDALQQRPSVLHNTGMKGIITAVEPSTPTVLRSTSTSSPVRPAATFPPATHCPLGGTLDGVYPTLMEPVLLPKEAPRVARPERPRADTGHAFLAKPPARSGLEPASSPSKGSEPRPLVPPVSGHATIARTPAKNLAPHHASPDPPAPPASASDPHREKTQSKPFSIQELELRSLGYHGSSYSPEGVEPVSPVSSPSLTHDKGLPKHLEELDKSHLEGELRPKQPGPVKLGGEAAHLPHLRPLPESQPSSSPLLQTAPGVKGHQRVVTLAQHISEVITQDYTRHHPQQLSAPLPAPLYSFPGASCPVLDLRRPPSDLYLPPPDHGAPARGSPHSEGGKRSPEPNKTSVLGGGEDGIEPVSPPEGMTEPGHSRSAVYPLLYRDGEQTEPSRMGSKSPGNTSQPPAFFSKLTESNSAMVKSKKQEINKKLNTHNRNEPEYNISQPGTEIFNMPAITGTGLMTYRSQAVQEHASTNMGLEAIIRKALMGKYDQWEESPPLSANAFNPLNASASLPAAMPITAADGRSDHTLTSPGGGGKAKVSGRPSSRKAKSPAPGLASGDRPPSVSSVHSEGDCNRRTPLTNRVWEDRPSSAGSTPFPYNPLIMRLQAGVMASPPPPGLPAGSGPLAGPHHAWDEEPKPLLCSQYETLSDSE

GI50 (KB): 10 nM
Activity (Tubulin (Homo sapiens) [5]): 25.9%
IC50 (Histone deacetylase 8): > 10000 nM
IC50 [8]: 2270 nM
Activity (Tubulin (Homo sapiens) [13]): 20.4%
Structure (SMILES): COc1ccc(S(=O)(=O)Nc2ccccc2NCc2ccc(C(=O)Nc3ccccc3N)cc2)cc1
Activity (KB7D [1]): Active
Activity (KB-VIN [2]): Active
Activity (KB-VIN [3]): Active
Activity (KB-VIN [4]): Active
Activity (KB7D [6]): Dose-dependent effect
Activity (KB-VIN [7]): Dose-dependent effect
Activity (KB7D [9]): Active
Activity (KB7D [10]): Active
Activity (KB7D [11]): Active
Activity (KB7D [12]): Active
Activity (KB-VIN [14]): Active
Activity (KB-VIN [15]): Active
Activity (KB7D [16]): Dose-dependent effect
